This sample holds only a part of the variants without activity.

The labels stand for the following.
B1: tRNA (parent)
chain: GUUCCGUUGGCGUAAUGGUAACGCGUCUCCCUCCUAAGGAGAAGACUGCGGGUUCGAGUCCCGUACGGAACG

The variants in the series derive from B1. Put plainly: yeast fitness relative to wild type (ratio to wild type); higher = fitter; tRNA-Arg(CCU), competitive growth, 37 C, YPD. The gist of the method: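 Genotype frequency changes were the basis for Darwinian fitness relative to wild type. The frequencies came from 100-nucleotide paired-end sequencing of gene amplicons from the start population and each end population of pooled yeast strains with tRNA-Arg(CCU) gene variants at the native locus. Competition ran in YPD at 37°C for 24 hours in six replicates, genotypes needed ≥ 100 starting reads, and estimates < 0.5 were set to 0.5.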
For G9C A42U C61U U64A A69G, the yeast fitness was not above 0.5.

On to G9A G25C U26A C30U, for which the yeast fitness was not above 0.5.

G9A U13C C29G: the yeast fitness was not above 0.5.

For G9A U32G C49G C55A, the yeast fitness was not above 0.5.

G9A G25A: the yeast fitness amounted to 0.978.

As for G9A G41A A69C, the yeast fitness was 0.558.

For the variant G9A G23A C27A G67C, the yeast fitness is not above 0.5.

Turning to G9A G10A C60U A69C, the yeast fitness was 0.618.

As to G9A G51A A57G, the yeast fitness was not above 0.5.

For the variant G9C A37G, the yeast fitness was found to be 0.623.

Turning to G9A U16C U19G C27A C33U U53C A65U C66U, the yeast fitness was not above 0.5.

For G9A G10A A21G A57G C66U, the yeast fitness was not above 0.5.

For the variant G9C A14U U28C U35G, the yeast fitness came to 0.623.

In the case of G9A C31U A57C U64A G68A, the yeast fitness is not above 0.5.

Consider G9A G48A G63A A69U, for which the yeast fitness stood at 0.764.

For the variant G9A U13A U32A, the yeast fitness was determined as 0.839.

G9A U13A C46U: the yeast fitness was 0.708.

Turning to G9A C49U G68A, the yeast fitness was 0.668.

With G9A C49U G68C, the yeast fitness turned out to be 0.657.

As to G9A G17C C29G C49G, the yeast fitness was not above 0.5.

Consider G9A U19A A65C, for which the yeast fitness was found to be 0.746.

As to G9A G12A C30G U32C G50A, the yeast fitness was 0.554.

As to G9A C33A C46A G56C, the yeast fitness is not above 0.5.

Turning to G9C A37C C46U U53A, the yeast fitness was not above 0.5.

For G9A U16A G23C C24A U28G C34U A37U, the yeast fitness is not above 0.5.

For the variant G9A C55G A65C, the yeast fitness was not above 0.5.

As to G9A C49U A69C, the yeast fitness amounted to 0.85.

For the variant G9A C33U A36U, the yeast fitness was found to be 0.536.

G9A C34G C55U G63A: the yeast fitness was not above 0.5.

Consider G9A C60U U64G, for which the yeast fitness was determined as 0.696.

For the variant G9A G12C C22U, the yeast fitness came out at 0.591.

Turning to G9A G39C C66U, the yeast fitness came to 0.606.

Consider G9A U26A A43U C55U, for which the yeast fitness is not above 0.5.

As for G9A U13A A15G C27U, the yeast fitness is not above 0.5.

With G9A G12A C29G A65U, the yeast fitness was not above 0.5.

Take G9A G10A: the yeast fitness is 0.577.

G9A U13A U19C C30U C61A: the yeast fitness is not above 0.5.

On to G9A U13C U19C, for which the yeast fitness is 0.907.

Turning to G9A G23A C29U A43G G68U, the yeast fitness is not above 0.5.

On to G9A G25A A40C C46U, for which the yeast fitness stood at 0.727.

G9A U19C C49G: the yeast fitness was 0.634.

With G9A G39A G63C, the yeast fitness came to 0.556.

As for G9C A20U U28A C62U, the yeast fitness is not above 0.5.

Regarding G9A U54A A69C, the yeast fitness was 0.746.

On to G9A G63A, for which the yeast fitness is 1.06.

With G9C A15C A45C C49U C62G C66U, the yeast fitness came to 0.591.

Regarding G9A U19G C66U, the yeast fitness was found to be 0.64.

For the variant G9A U16C C30G C34G A40G C61A C62U G63C, the yeast fitness amounted to 0.666.

Turning to G9A C60U, the yeast fitness was 0.742.

Consider G9A G17C G56C, for which the yeast fitness came out at 0.589.

For the variant G9A G23A A36G, the yeast fitness is 0.652.

Consider G9A C34G A65U, for which the yeast fitness is not above 0.5.

As to G9A U26G C55G, the yeast fitness stood at 0.57.

G9A U35C A42U G63A: the yeast fitness is not above 0.5.

As to G9A G48A A70U, the yeast fitness is 1.25.

On to G9C A37G G41A, for which the yeast fitness is not above 0.5.

As to G9A G50C C62G C66U, the yeast fitness was found to be 0.687.

On to G9C A42C A69C, for which the yeast fitness turned out to be 0.564.

For the variant G9A G25A U35G, the yeast fitness is not above 0.5.

As for G9A U16C A69C, the yeast fitness worked out at 0.763.

Turning to G9A C46U G67C, the yeast fitness is 0.633.

As to G9A G39C C62G U64C, the yeast fitness came out at 0.568.

Consider G9A U19A A43G A69C, for which the yeast fitness came out at 0.541.

As for G9A U26A A36U A40C A65U, the yeast fitness was not above 0.5.

In the case of G9A C31U A70C, the yeast fitness worked out at 0.766.

Take G9C A14G C49G: the yeast fitness was not above 0.5.

For G9A G10A C31G, the yeast fitness is not above 0.5.

For the variant G9A G10A C31G A65U, the yeast fitness is not above 0.5.

G9A C34U C46A C62U C66U: the yeast fitness was not above 0.5.

Consider G9C A15C U16A A70C, for which the yeast fitness was not above 0.5.

On to G9C A14G G67A, for which the yeast fitness is not above 0.5.

Take G9C A15U U28G C66A: the yeast fitness is not above 0.5.

In the case of G9C A20U U28A A42U G48A, the yeast fitness was not above 0.5.

For the variant G9A U13C, the yeast fitness stood at 0.893.

For the variant G9C A40U, the yeast fitness turned out to be 0.756.

Take G9A C31U A43U: the yeast fitness amounted to 0.697.

Regarding G9A G23A, the yeast fitness amounted to 0.825.

Turning to G9A G18A G25C C30U, the yeast fitness is not above 0.5.

For G9C A42G A57U, the yeast fitness is 0.521.

As for G9C A40U C46U, the yeast fitness was 0.511.

For G9A G23U A42C, the yeast fitness was not above 0.5.

On to G9A G12U A14U C27G G39A G67A, for which the yeast fitness was not above 0.5.

Regarding G9A G25C C62U, the yeast fitness came out at 0.712.

Consider G9C A14U, for which the yeast fitness is 0.509.

G9A G10A C34U C66U: the yeast fitness was not above 0.5.

As for G9A U19C G23C C49U, the yeast fitness is not above 0.5.

As for G9A G23C U64A, the yeast fitness was not above 0.5.

As to G9A G44A C55A A57U, the yeast fitness is not above 0.5.

Consider G9A C46G C61A, for which the yeast fitness is not above 0.5.

On to G9A G48C G68C, for which the yeast fitness is 0.603.

For G9A G51A, the yeast fitness was 0.919.

Take G9C A15U A21C C29A: the yeast fitness was 0.773.

Consider G9A G56U G58A, for which the yeast fitness is 0.563.

In the case of G9A G17U U35A G52A U59C C66A G67A, the yeast fitness was not above 0.5.

Turning to G9C A20U C27G C49U, the yeast fitness turned out to be 0.55.

For the variant G9A G18A C27U A42U, the yeast fitness came out at 0.652.

As for G9C A42C G68C, the yeast fitness is 0.542.

On to G9A U28A C55U G68A, for which the yeast fitness was not above 0.5.

In the case of G9A C31A G56A G67A, the yeast fitness was not above 0.5.

Consider G9A G12C C31A C33G A45G C66U G68C, for which the yeast fitness is not above 0.5.

For the variant G9C A14U A45U C49G C55G G67C, the yeast fitness is not above 0.5.

As for G9C A21C A57G, the yeast fitness was not above 0.5.

Take G9C A36G A70G: the yeast fitness was not above 0.5.

In the case of G9A C34G, the yeast fitness stood at 0.588.

Regarding G9A C33U C49G, the yeast fitness was not above 0.5.

As to G9A C34U A36G C49G C62A A65C, the yeast fitness was not above 0.5.

In the case of G9A U32C C33G A37G G52A C55U, the yeast fitness turned out to be 0.558.

With G9A U19C A69C, the yeast fitness is 0.834.

G9A G58C U59C: the yeast fitness was found to be 0.632.

As for G9C A15G C49A A69U, the yeast fitness was not above 0.5.

Take G9A G12C U13A G25A C30G: the yeast fitness was not above 0.5.

On to G9C A14U A21C, for which the yeast fitness stood at 0.61.

For the variant G9A G38A, the yeast fitness is 0.976.

For the variant G9A U16C U32G G48C G58C, the yeast fitness was not above 0.5.

G9C A21U C31G A40C C62U U64C: the yeast fitness is 0.518.

As for G9C A15U, the yeast fitness stood at 0.603.

As to G9C A15C, the yeast fitness is 0.609.

For the variant G9C A36U, the yeast fitness turned out to be 0.618.

Regarding G9C A36G, the yeast fitness is 0.691.

With G9C A37G G41A C61G, the yeast fitness was not above 0.5.

As to G9A U47A, the yeast fitness is 0.796.

With G9A U26A A43U, the yeast fitness was 0.616.

In the case of G9A G12C C31A C33G A45G G67U, the yeast fitness is not above 0.5.

Turning to G9A U28C G44A G51C G58C G68C, the yeast fitness is not above 0.5.

As for G9A U28C A70G, the yeast fitness is 0.673.

Consider G9A U16G, for which the yeast fitness worked out at 0.799.

With G9A G10C C11U U16G G41A, the yeast fitness is 0.597.

As for G9C A40U A65C, the yeast fitness was found to be 0.531.

As for G9A U16C U28G U59A, the yeast fitness was not above 0.5.

G9A C31A G50C: the yeast fitness is 0.604.

Turning to G9A G10C C11U U16G G41A G48A A65U, the yeast fitness is not above 0.5.

In the case of G9C A14C G44C U64G A70C, the yeast fitness was not above 0.5.

Regarding G9A G12C G17A C22G C30U C34G U59G A70U, the yeast fitness was not above 0.5.

As to G9A G23A C27A, the yeast fitness is not above 0.5.

For G9A G58C, the yeast fitness was 0.895.

For the variant G9C A20C A45G C46G G50A, the yeast fitness was not above 0.5.

With G9A G25A C61A, the yeast fitness was not above 0.5.

In the case of G9A C34U C49A G52A, the yeast fitness is not above 0.5.

Consider G9A U19G A57G, for which the yeast fitness came out at 0.503.

Turning to G9A C31U C55U, the yeast fitness was 0.694.

For G9A G68C, the yeast fitness is 0.857.

As to G9A C31A G41C A69C, the yeast fitness was not above 0.5.

Consider G9A C46G C49U A69C, for which the yeast fitness amounted to 0.709.

As to G9A C49U, the yeast fitness turned out to be 0.845.

Regarding G9A U16C A57G, the yeast fitness was 0.598.

On to G9A U16C C29G U53A, for which the yeast fitness was not above 0.5.

G9C A15C C31G A40G A43U: the yeast fitness is not above 0.5.

For the variant G9C A15G G17A C27A C31G G50A, the yeast fitness is not above 0.5.

In the case of G9A G50C A69U, the yeast fitness was determined as 0.752.

G9A U32G A40C C46G: the yeast fitness is not above 0.5.

Turning to G9A G18C, the yeast fitness was determined as 0.643.

For the variant G9A U32A G48C, the yeast fitness is 0.531.

As for G9C A15G A21G G48A C49G C60A, the yeast fitness is not above 0.5.

For the variant G9A U26G, the yeast fitness turned out to be 0.967.

Take G9A U59C A69U: the yeast fitness stood at 0.776.

G9A G17C A20U U54A C61U: the yeast fitness is not above 0.5.

For the variant G9C A14G A43C, the yeast fitness is not above 0.5.

As to G9A G10A C31G G52A C60U, the yeast fitness was not above 0.5.

Regarding G9A C31G C49G G51C, the yeast fitness is not above 0.5.

As to G9A C31A A65C, the yeast fitness amounted to 0.871.

Consider G9A C31A A65U, for which the yeast fitness is not above 0.5.

G9A U28G A40C A42G A69C: the yeast fitness amounted to 0.963.

On to G9A U26A U28C C55U G58A U59C, for which the yeast fitness was 0.555.

Take G9A G25C C60G: the yeast fitness was not above 0.5.

For the variant G9A G10C C60U U64G, the yeast fitness was not above 0.5.

In the case of G9A C46A C61A, the yeast fitness was determined as 0.53.

As for G9A U26G C46U, the yeast fitness was determined as 0.726.

The record behind these values is the RNAGym collection of RNA variant scans (doi:10.1126/science.aae0568).
